Assay results as given in ChEMBL document CHEMBL3632581, “Dimers of Melampomagnolide B Exhibit Potent Anticancer Activity against Hematological and Solid Tumor Cells” (J Med Chem, 2015).

Assays:
[1] = Antileukemic activity against human AML03 cells after 24 hrs by annexin V/7-AAD staining-based flow cytometric analysis; format: functional, cell-based
How it was run: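 Primary AML specimens from consenting donors, isolated by Ficoll-Paque gradient and sometimes cryopreserved. Cells were held 1 h in serum-free IMDM with 20% BIT 9500, LDL and β-mercaptoethanol before drug (DMSO stock diluted in PBS, ≤0.5% DMSO final). Exposure was 24 h over 0.5-10 μM. Annexin V/7-AAD double-negative cells, normalized to vehicle, gave the EC50. Run in triplicate.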

SNB-19 = test: Cytotoxicity against human SNB19 cells after 48 hrs by SRB assay; format: functional; conditions: SNB-19, 48 h
How it was run: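 NCI-60 five-dose screen at 10−8 to 10−4 M. Cells were plated at 5,000–40,000/well in RPMI 1640 with 5% FBS and 2 mM L-glutamine, then preincubated 24 h, and time-zero plates were TCA-fixed. Compound was added from DMSO stocks and exposed 48 h at 37 °C. Cells were TCA-fixed, SRB-stained, and read at 515 nm. LC50 is the concentration halving the cell population through cell death.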

[2] = Cytotoxicity against rat 9LSF cells at 10 uM after 48 hrs by colony formation assay relative to DMAPT; format: functional
How it was run: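 9L-SF rat gliosarcoma cells in DMEM/F12 with 10% iron-supplemented calf serum were treated at 50% confluence for 48 h (0.3-20 μM; DMSO <0.1%, DMAPT in saline). Cells were rinsed, trypsinized, counted and seeded for colonies, with irradiated feeders when seeding was below 2,000 cells/cm2. Survival was normalized to control plating efficiency and compared with DMAPT at 10 μM. Treatments in triplicate.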

SMILES | EC50 [1] [µM] | GI50 (SNB-19) [µM] | CC50 (SNB-19; read-out: LC50 (the source's name)) [µM] | fold change (FC) [2]
C=C1C(=O)O[C@H]2[C@H]1CC/C(COC(=O)NCCCCNC(=O)OC/C1=C/CC[C@@]3(C)O[C@H]3[C@H]3OC(=O)C(=C)[C@@H]3CC1)=C\CC[C@@]1(C)O[C@@H]21 | 7.3 | – | – | –
C=C1C(=O)O[C@H]2[C@H]1CC/C(COC(=O)NCCCCCNC(=O)OC/C1=C/CC[C@@]3(C)O[C@H]3[C@H]3OC(=O)C(=C)[C@@H]3CC1)=C\CC[C@@]1(C)O[C@@H]21 | – | 3.97 | 92.5 | –
C=C1C(=O)O[C@H]2[C@H]1CC/C(COC(=O)NCCCCCCCCNC(=O)OC/C1=C/CC[C@@]3(C)O[C@H]3[C@H]3OC(=O)C(=C)[C@@H]3CC1)=C\CC[C@@]1(C)O[C@@H]21 | 2.9 | – | – | 303
